ChEMBL document CHEMBL4425095, “Novel Cephalosporins Selectively Active on Nonreplicating Mycobacterium tuberculosis” (J Med Chem, 2016)
In brackets after ≈: the same amount, converted by molar mass. Activity calls are given as the source filed them. No cut-off for these calls is given here.

Key:
[1] = Cytotoxicity against human HepG2 cells assessed as reduction in cell viability after 2 days by Celltiter-Glo reagent based assay; conditions: read-out: LD50
In short: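 HepG2 cells in DMEM with 10% FBS, pyruvate, glutamine and nonessential amino acids. Seeded at 3000 cells/well and exposed 2 days to compound or vehicle (≤1% DMSO final). Reported as LD50.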

[2] = test system: Mycobacterium tuberculosis; test: Bactericidal activity against wild-type non-replicating Mycobacterium tuberculosis H37Rv multi-stress model at 0.1 to 100 ug/ml incubated for 7 days measured at OD580 = 0.01 by charcoal agar resazurin assay; format: functional, organism-based
[3] = test system: Mycobacterium tuberculosis; test: Bactericidal activity against wild-type non-replicating Mycobacterium tuberculosis H37Rv at 1 to 100 ug/ml incubated for 7 days measured at OD580 = 0.1 in presence of 1 mM NaNO2; format: functional, organism-based
In short: (§1)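 Wild-type H37Rv resuspended at OD580 0.1 in nonreplicating medium with NaNO2 at 0–1 mM, one plate per nitrite level. Exposed to compound for 7 days, then standard outgrowth assay to estimate survivors.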

[4] = test system: Mycobacterium tuberculosis; test: Bactericidal activity against wild-type non-replicating Mycobacterium tuberculosis H37Rv at 1 to 100 ug/ml incubated for 7 days measured at OD580 = 0.1 in presence of up to 0.5 mM NaNO2; format: functional, organism-based; in short: as §1
[5] = test system: Mycobacterium tuberculosis; test: Bactericidal activity against wild-type replicating Mycobacterium tuberculosis H37Rv assessed as reduction in CFU in presence of beta-lactamase inhibitor clavulanate; format: functional, organism-based
[6] = Stability in pH 7.4 phosphate buffer solution assessed as parent compound remaining at 5 to 50 ug/ml at 37 degC measured every 12 hrs up to 144 hrs by LC-MS analysis; format: physicochemical
In short: (§2)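 Compound at 50 μg/mL in cell-free PBS pH 7.4, or nonreplicating medium pH 5.0 (BSA, tyloxapol, lysine, pantothenate omitted) with or without 0.5 mM NaNO2. Poorly soluble compounds at 5 μg/mL in 50:50 acetonitrile mixtures, pH readjusted to 5.0.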

[7] = Stability in pH 5 non-replicating medium containing 0.5 mM NaNO2 assessed as parent compound remaining at 5 to 50 ug/ml at 37 degC measured every 12 hrs up to 144 hrs by LC-MS analysis; format: physicochemical; conditions: buffer; in short: as §2
[8] = Stability in pH 5 non-replicating medium assessed as parent compound remaining at 5 to 50 ug/ml at 37 degC measured every 12 hrs up to 144 hrs by LC-MS analysis; format: physicochemical; conditions: buffer; in short: as §2
[9] = test system: Mycobacterium tuberculosis; test: Bactericidal activity against wild-type non-replicating Mycobacterium tuberculosis H37Rv multi-stress model incubated for 7 days measured at OD580 = 0.01 by charcoal agar resazurin assay; format: functional, organism-based
In short: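 Nonreplicating wild-type H37Rv at OD580 0.1 or 0.01 treated 7 days with or without 0.5 mM NaNO2. 10 μL spotted onto 7H11-OADC-charcoal agar and incubated 7–10 days at 37 °C. Developed with Alamar blue:Tween80 1:1 for 1 h; fluorescence read at ex 530/em 590. Complete loss of fluorescence taken as ≥2–3 log10 CFU reduction.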

SMILES	CC50 at 48 h [1] [µg/mL]	further results
COc1ccc(CCC(=O)N[C@@H]2C(=O)N3C(C(=O)OCc4ccccc4)=C(C)CS[C@H]23)cc1	> 100	
CCCc1noc(C2=C(C)CS[C@@H]3[C@H](NC(=O)CCc4ccccc4Cl)C(=O)N23)n1	> 100	
CC1=C(c2nc(C)no2)N2C(=O)[C@@H](NC(=O)Cc3ccc(Cl)c(Cl)c3)[C@H]2SC1	18.9 (≈ 42.9 µM)	
CC1=C(c2nc(C)no2)N2C(=O)[C@@H](NC(=O)OC(C)(C)C)[C@H]2SC1	> 100	
COC(=O)C1=C(C)CS[C@@H]2[C@H](NC(=O)COc3ccc(OC)cc3)C(=O)N12	> 100	
CCCCOc1ccc(CCC(=O)N[C@@H]2C(=O)N3C(c4nc(C)no4)=C(C)CS[C@H]23)cc1	74.4 (≈ 163 µM)	
CC1=C(c2nc(C)no2)N2C(=O)[C@@H](NC(=O)Cc3ccccc3)[C@H]2SC1	> 100	
COC(=O)C1=C(C)CS[C@@H]2[C@H](NC(=O)COc3ccccc3)C(=O)N12	> 100	
CCOC(=O)C1=C(C)CS[C@@H]2[C@H](NC(=O)COc3ccc(OC)cc3)C(=O)N12	> 100	
COc1ccc(OCC(=O)N[C@@H]2C(=O)N3C(C(=O)OCc4ccccc4)=C(C)CS[C@H]23)cc1	> 100	
C#CCOC(=O)C1=C(C)CS[C@@H]2[C@H](NC(=O)CCc3ccccc3)C(=O)N12	> 100	
CCCc1noc(C2=C(C)CS[C@@H]3[C@H](NC(=O)COc4ccc(Cl)cc4)C(=O)N23)n1	64.3 (≈ 143 µM)	Activity [2]: Active
CC(=O)OCC1=C(C(=O)O)N2C(=O)[C@@H](NC(=O)Cc3cccs3)[C@H]2SC1 [CEPHALOTHIN]	> 100	
CCCc1noc(C2=C(C)CS[C@@H]3[C@H](NC(=O)Cc4ccc(C)cc4)C(=O)N23)n1	> 100	
CC1=C(c2nc(C)no2)N2C(=O)[C@@H](NC(=O)Cc3ccc(Cl)cc3)[C@H]2SC1	> 100	
CCOC(=O)C1=C(C)CS[C@@H]2[C@H](NC(=O)CCc3ccc(OC)cc3)C(=O)N12	> 100	Activity [2]: Active
CO[C@H]1/C=C/O[C@@]2(C)Oc3c(C)c(O)c4c(O)c(c(/C=N/N5CCN(C)CC5)c(O)c4c3C2=O)NC(=O)/C(C)=C\C=C\[C@H](C)[C@H](O)[C@@H](C)[C@@H](O)[C@@H](C)[C@H](OC(C)=O)[C@@H]1C		Activity [3]: Active; Activity [4]: inactive
CCCOC(=O)C1=C(C)CS[C@@H]2[C@H](NC(=O)COc3ccc(OC)cc3)C(=O)N12	> 100	
CC1=C(c2nc(C)no2)N2C(=O)[C@@H](NC(=O)Cc3ccc(C)cc3)[C@H]2SC1	> 100	
C#CCNC(=O)C1=C(C)CS[C@@H]2[C@H](NC(=O)COc3ccccc3)C(=O)N12	> 100	
CCCOC(=O)C1C(C)=CS[C@@H]2[C@H](NC(=O)CCc3ccc(OC)cc3)C(=O)N12 (some centres not stated)	> 100	
COC(=O)C1=C(C)CS[C@@H]2[C@H](NC(=O)COc3ccc(Cl)cc3)C(=O)N12	> 100	

SMILES	CC50 at 48 h [1] [µg/mL]	further results
CCOC(=O)C1=C(C)CS[C@@H]2[C@H](NC(=O)COc3ccccc3)C(=O)N12	> 100	
COC(=O)C1=C(C)CS[C@@H]2[C@H](NC(=O)[C@H](N)c3ccccc3)C(=O)N12	> 100	
CCCc1noc(C2=C(C)CS[C@@H]3[C@H](NC(=O)CCc4ccc(C)cc4)C(=O)N23)n1	> 100	
CCOC(=O)C1=C(C)CS[C@@H]2[C@H](NC(=O)COc3ccc(Cl)cc3)C(=O)N12	41 (≈ 99.8 µM)	
CCCCOC(=O)C1=C(C)CS[C@@H]2[C@H](NC(=O)CCc3ccccc3)C(=O)N12	> 100	Activity [2]: Active
CCCc1noc(C2=C(C)CS[C@@H]3[C@H](NC(=O)Cc4ccc(OC)cc4)C(=O)N23)n1	72.4 (≈ 169 µM)	
CCCc1noc(C2=C(C)CS[C@@H]3[C@H](NC(=O)CCc4ccc(F)cc4)C(=O)N23)n1	> 100	
CCCc1noc(C2=C(C)CS[C@@H]3[C@H](NC(=O)Cc4ccccc4)C(=O)N23)n1	> 100	
CC1=C(c2nc(C)no2)N2C(=O)[C@@H](NC(=O)COc3ccc(Cl)cc3)[C@H]2SC1	19.5 (≈ 46.4 µM)	Activity [2]: Active
CC1=CS[C@@H]2[C@H](NC(=O)COc3ccccc3)C(=O)N2[C@H]1CO	> 100	
CC1=C(C(=O)O)N2C(=O)[C@@H](NC(=O)CCc3ccc(Br)cc3)[C@H]2SC1	> 100	
CCCc1noc(C2=C(C)CS[C@@H]3[C@H](NC(=O)Cc4ccc(Cl)cc4)C(=O)N23)n1	20.6 (≈ 47.6 µM)	
CCCOC(=O)N[C@@H]1C(=O)N2C(C(=O)OCCC)=C(C)CS[C@H]12	> 100	Activity [5]: inactive; Stability [6]: 80%; Stability [7]: 100%; Stability [8]: 100%
CC1=C(c2nc(C)no2)N2C(=O)[C@@H](NC(=O)OCC(C)(C)C)[C@H]2SC1	> 100	
CCOC(=O)C1=C(C)CS[C@@H]2[C@H](NC(=O)CCc3ccccc3)C(=O)N12	> 100	
COC(=O)C1=C(C)CS[C@@H]2[C@H](NC(=O)CCc3ccccc3)C(=O)N12	> 100	
COC(=O)C1=C(C)CS[C@@H]2[C@H](NC(=O)[C@@H](c3ccccc3)N(C)C)C(=O)N12	> 100	
CC1=C(C(=O)O)N2C(=O)[C@@H](NC(=O)Cc3ccc(Cl)cc3)[C@H]2SC1	> 100	
CCCc1noc(C2=C(C)CS[C@@H]3[C@H](NC(=O)CCc4ccc(OC)cc4)C(=O)N23)n1	> 100	Activity [2]: Active
CCCCOc1ccc(CCC(=O)N[C@@H]2C(=O)N3C(c4nc(CCC)no4)=C(C)CS[C@H]23)cc1	> 100	
C#CCOC(=O)C1=C(C)CS[C@@H]2[C@H](NC(=O)COc3ccc(Cl)cc3)C(=O)N12	63.4 (≈ 151 µM)	
CCSC(=O)N[C@@H]1C(=O)N2C(c3nc(C)no3)=C(C)CS[C@H]12	> 100	

SMILES	CC50 at 48 h [1] [µg/mL]	further results
CC1=C(c2nc(C)no2)N2C(=O)[C@@H](NC(=O)OCC(Cl)(Cl)Cl)[C@H]2SC1	> 100	Activity [2]: Active
CC1=C(C(=O)OCc2ccccc2)N2C(=O)[C@@H](NC(=O)COc3ccc(Cl)cc3)[C@H]2SC1	> 100	
CCCCOC(=O)C1=C(C)CS[C@@H]2[C@H](NC(=O)CCc3ccc(OC)cc3)C(=O)N12	> 100	
CCCc1noc(C2=C(C)CS[C@@H]3[C@H](NC(=O)c4ccc(Cl)cc4)C(=O)N23)n1	> 100	Activity [2]: Active
CCCN[C@@H]1C(=O)N2C(C(=O)OCCC)=C(C)CS[C@H]12	> 100	Activity [5]: inactive; Stability [6]: 100%; Stability [7]: 40%; Stability [8]: 100%
CC1=C(C(=O)O)N2C(=O)[C@@H](NC(=O)[C@H](N)c3ccccc3)[C@H]2SC1 [CEPHALEXIN ANHYDROUS]		Activity [9]: inactive
COc1ccc(CCC(=O)N[C@@H]2C(=O)N3C(c4nc(C)no4)=C(C)CS[C@H]23)cc1	> 100	
CCCCOC(=O)C1C(C)=CS[C@@H]2[C@H](NC(=O)COc3ccccc3)C(=O)N12 (some centres not stated)	61.8 (≈ 153 µM)	
C=CC1=C(C(=O)O)N2C(=O)[C@@H](NC(=O)/C(=N\O)c3csc(N)n3)[C@H]2SC1	> 100	
CCCc1noc(C2=C(C)CS[C@@H]3[C@H](NC(=O)CCc4ccc(Cl)cc4)C(=O)N23)n1	> 100	
CCCOC(=O)C1=C(C)CS[C@@H]2[C@H](NC(=O)COc3ccc(Cl)cc3)C(=O)N12	49.2 (≈ 116 µM)	
CCCCOC(=O)C1=C(C)CS[C@@H]2[C@H](NC(=O)COc3ccc(Cl)cc3)C(=O)N12	> 100	
CCCOC(=O)C1=C(C)CS[C@@H]2[C@H](NC(=O)[C@H](N)c3ccccc3)C(=O)N12	> 100	
COC(=O)C1=C(C)CS[C@@H]2[C@H](NC(=O)CCc3ccc(OC)cc3)C(=O)N12	> 100	
CC1=C(c2nc(C)no2)N2C(=O)[C@@H](NC(=O)[C@H](N)c3ccccc3)[C@H]2SC1	> 100	
CC1=C(C(=O)O)N2C(=O)[C@@H](NC(=O)c3ccc(Cl)cc3)[C@H]2SC1	> 100	
CCCCOC(=O)C1=C(C)CS[C@@H]2[C@H](NC(=O)COc3ccc(OC)cc3)C(=O)N12	> 100	
CCCOC(=O)C1=C(C)CS[C@@H]2[C@H](NC(=O)CCc3ccccc3)C(=O)N12	> 100	
COc1ccc(CC(=O)N[C@@H]2C(=O)N3C(c4nc(C)no4)=C(C)CS[C@H]23)cc1	> 100	
CCCCOC(=O)C1=C(C)CS[C@@H]2[C@H](NC(=O)CCc3ccc(Cl)cc3)C(=O)N12	> 100	
C#CCOC(=O)C1=C(C)CS[C@@H]2[C@H](NC(=O)CCc3ccc(Cl)cc3)C(=O)N12	> 100	
CCCOC(=O)C1=C(C)CS[C@@H]2[C@H](NC(=O)CCc3ccc(OC)cc3)C(=O)N12	> 100	
